Data taken from ChEMBL document CHEMBL1134337, “Behavioral approach to nondyskinetic dopamine antagonists: identification of seroquel” (J Med Chem, 2001).

Legend:
[1] = Number of animals showing dyskinesias was determined in haloperidol sensitized 9 cebus monkeys after (po) administration of 80 mg/kg; type: functional
Summary of the method: (§1)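 Adult female and male Cebus monkeys sensitized with oral haloperidol 1 mg/kg once per week until dyskinetic reactions occurred. Test drug given orally (2 mL/kg) in 0.5% w/w hydroxypropylmethylcellulose with 0.1% w/w Tween 80 in distilled water, at least 2 weeks between treatments. Two observers watched continuously for 6-7 h, recording reaction type and severity every 30 min. Score is monkeys with dyskinesias/monkeys tested.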

[2] = molecular target: D(2) dopamine receptor (Rattus norvegicus) (UniProt P61169); assay: Binding affinity at dopamine receptor D2 from rat by spiropiperidone displacement.
Summary of the method: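 D2 receptor binding was read as % displacement of spiropiperidone, with test compound at 1000 nM unless stated otherwise. IC50 values used at least five concentrations per compound in triplicate. Each value is the mean of two replicate experiments differing by 5% or less.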

Mus musculus [3] = assay: Antagonism of apomorphine induced climbing was determined in female swiss -Wbster mice after (ip) administration of 20 mg/kg; type: functional
Summary of the method: (§2)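 Female Swiss-Webster mice (about 20 g) were fasted about 24 h, then given test compound or vehicle ip or po (N = 20 per group). Vehicle was 0.5% w/w hydroxypropylmethylcellulose with 0.1% w/w Tween 80 in water. After 30 min, mice received apomorphine HCl 1.25 mg/kg sc. At 13 min, each mouse was watched for 1 min; score was mean of highest and lowest rung of 27. Groups were compared with vehicle by Student's t-test.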

Mus musculus [4] = assay: Antagonism of apomorphine induced climbing was determined in female swiss -Wbster mice after (ip) administration of 40 mg/kg; type: functional; summary of the method: as §2
Mus musculus [5] = assay: Antagonism of apomorphine induced climbing was determined in female swiss -Wbster mice after (ip) administration of 80 mg/kg; type: functional; summary of the method: as §2
Mus musculus [6] = assay: Antagonism of apomorphine induced climbing was determined in female swiss -Wbster mice after (po) administration of 20 mg/kg; type: functional; summary of the method: as §2
Mus musculus [7] = assay: Antagonism of apomorphine induced climbing was determined in female swiss -Wbster mice after (po) administration of 40 mg/kg; type: functional; summary of the method: as §2
Mus musculus [8] = assay: Antagonism of apomorphine induced climbing was determined in female swiss -Wbster mice after (po) administration of 80 mg/kg; type: functional; summary of the method: as §2
Mus musculus [9] = assay: Antagonism of apomorphine induced swimming was determined in female swiss -Wbster mice after (po) administration of 20 mg/kg; type: functional
Mus musculus [10] = assay: Antagonism of apomorphine induced swimming was determined in female swiss -Wbster mice after (po) administration of 40 mg/kg; type: functional
Mus musculus [11] = assay: Antagonism of apomorphine induced swimming was determined in female swiss -Wbster mice after (po) administration of 80 mg/kg; type: functional
[12] = Number of animals showing dyskinesias was determined in haloperidol sensitized cebus monkey after (po) administration of 10 mg/kg; type: functional; summary of the method: as §1
D(2) dopamine receptor = D(2) dopamine receptor (Rattus norvegicus, UniProt P61169); assay: Inhibition of spiropiperidone binding at dopamine receptor D2 of rat.
Mus musculus [13] = assay: Antagonism of apomorphine induced climbing was determined in female swiss -Webster mice after (ip) administration of 10 mg/kg; type: functional; summary of the method: as §2
Mus musculus [14] = assay: Antagonism of apomorphine induced climbing was determined in female swiss -Webster mice after (ip) administration of 2.5 mg/kg; type: functional; summary of the method: as §2
Mus musculus [15] = assay: Antagonism of apomorphine induced climbing was determined in female swiss -Webster mice after (ip) administration of 20 mg/kg; type: functional; summary of the method: as §2
Mus musculus [16] = assay: Antagonism of apomorphine induced climbing was determined in female swiss -Webster mice after (ip) administration of 40 mg/kg; type: functional; summary of the method: as §2
Mus musculus [17] = assay: Antagonism of apomorphine induced climbing was determined in female swiss -Webster mice after (ip) administration of 5 mg/kg; type: functional; summary of the method: as §2
Mus musculus [18] = assay: Antagonism of apomorphine induced swimming was determined in female swiss -Webster mice after (ip) administration of 10 mg/kg; type: functional
Mus musculus [19] = assay: Antagonism of apomorphine induced swimming was determined in female swiss -Webster mice after (ip) administration of 2.5 mg/kg; type: functional
Mus musculus [20] = assay: Antagonism of apomorphine induced swimming was determined in female swiss -Webster mice after (ip) administration of 20 mg/kg; type: functional
Mus musculus [21] = assay: Antagonism of apomorphine induced swimming was determined in female swiss -Webster mice after (ip) administration of 40 mg/kg; type: functional
Mus musculus [22] = assay: Antagonism of apomorphine induced swimming was determined in female swiss -Webster mice after (ip) administration of 5 mg/kg; type: functional
Mus musculus [23] = assay: Antagonism of apomorphine induced climbing was determined in female swiss -Webster mice after (po) administration of 20 mg/kg; type: functional; summary of the method: as §2
Mus musculus [24] = assay: Antagonism of apomorphine induced climbing was determined in female swiss -Webster mice after (po) administration of 40 mg/kg; type: functional; summary of the method: as §2
Mus musculus [25] = assay: Antagonism of apomorphine induced climbing was determined in female swiss -Webster mice after (po) administration of 5 mg/kg; type: functional; summary of the method: as §2
Mus musculus [26] = assay: Antagonism of apomorphine induced climbing was determined in female swiss -Webster mice after (p.o.) +SKF525A administration of 10 mg/kg; type: functional; settings: route oral; summary of the method: as §2
Mus musculus [27] = assay: Antagonism of apomorphine induced climbing was determined in female swiss -Webster mice after (p.o.) +SKF525A administration of 2.5 mg/kg; type: functional; settings: route oral; summary of the method: as §2
Mus musculus [28] = assay: Antagonism of apomorphine induced climbing was determined in female swiss -Webster mice after (p.o.) +SKF525A administration of 20 mg/kg; type: functional; settings: route oral; summary of the method: as §2
Mus musculus [29] = assay: Antagonism of apomorphine induced climbing was determined in female swiss -Webster mice after (po) administration of 2.5 mg/kg; type: functional; summary of the method: as §2
Mus musculus [30] = assay: Antagonism of apomorphine induced climbing was determined in female swiss -Webster mice after (p.o.) +SKF525A administration of 40 mg/kg; type: functional; settings: route oral; summary of the method: as §2
Mus musculus [31] = assay: Antagonism of apomorphine induced climbing was determined in female swiss -Webster mice after (p.o.) +SKF525A administration of 5 mg/kg; type: functional; settings: route oral; summary of the method: as §2
Mus musculus [32] = assay: Antagonism of apomorphine induced climbing was determined in female swiss -Webster mice after (po) administration of 10 mg/kg; type: functional; summary of the method: as §2
Mus musculus [33] = assay: Antagonism of apomorphine induced climbing was determined in female swiss -Wbster mice after (ip) administration of 10 mg/kg; type: functional; summary of the method: as §2
Mus musculus [34] = assay: Antagonism of apomorphine induced swimming was determined in female swiss -Webster mice after (po) administration of 10 mg/kg; type: functional
Summary of the method: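 Female Swiss-Webster mice (~20 g), food-deprived ~24 h, N = 20 per group; oral dosing in 0.5% w/w hydroxypropylmethylcellulose with 0.1% w/w Tween 80 in water. Apomorphine given; mice placed in a circular tank (5.5 cm water, room temperature) with marks 180° apart. Each 180° swim counted, observed via overhead mirrors; group score derived from swim counts.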

Mus musculus [35] = assay: Antagonism of apomorphine induced swimming was determined in female swiss -Webster mice after (po) administration of 20 mg/kg; type: functional
Mus musculus [36] = assay: Antagonism of apomorphine induced swimming was determined in female swiss -Webster mice after (po) administration of 40 mg/kg; type: functional
Mus musculus [37] = assay: Antagonism of apomorphine induced swimming was determined in female swiss -Webster mice after (po) administration of 80 mg/kg; type: functional
[38] = Number of animals showing dyskinesias was determined in haloperidol sensitized 2 cebus monkeys after (po) administration of 80 mg/kg; type: functional; summary of the method: as §1
[39] = Number of animals showing dyskinesias was determined in haloperidol sensitized 2cebus monkeys after (po) administration of 20 mg/kg; type: functional; summary of the method: as §1
[40] = Number of animals showing dyskinesias was determined in haloperidol sensitized 4 cebus monkeys after (po) administration of 40 mg/kg; type: functional; summary of the method: as §1
[41] = Number of animals showing dyskinesias was determined in haloperidol sensitized 3 cebus monkeys after (po) administration of 10 mg/kg; type: functional; summary of the method: as §1
Mus musculus [42] = assay: Antagonism of apomorphine induced swimming was determined in female swiss -Wbster mice after (ip) administration of 10 mg/kg; type: functional

D(2) dopamine receptor (Rattus norvegicus), sequence (P61169 whole entry): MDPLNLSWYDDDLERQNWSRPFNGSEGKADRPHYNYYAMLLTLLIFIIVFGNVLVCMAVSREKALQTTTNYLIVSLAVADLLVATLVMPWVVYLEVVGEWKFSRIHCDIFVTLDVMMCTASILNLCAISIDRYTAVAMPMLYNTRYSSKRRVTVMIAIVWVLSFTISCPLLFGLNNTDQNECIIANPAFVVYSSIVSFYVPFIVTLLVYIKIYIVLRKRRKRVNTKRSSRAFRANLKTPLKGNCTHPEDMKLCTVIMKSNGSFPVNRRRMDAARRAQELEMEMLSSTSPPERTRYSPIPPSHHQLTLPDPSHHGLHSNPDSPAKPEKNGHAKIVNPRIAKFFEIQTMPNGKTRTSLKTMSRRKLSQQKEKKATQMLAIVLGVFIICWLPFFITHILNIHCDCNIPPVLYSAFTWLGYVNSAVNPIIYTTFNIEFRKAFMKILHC
D(2) dopamine receptor, sequence (P61169 whole entry): as above

| % displacement of spiropiperidone [2] [%] | IC50 (D(2) dopamine receptor) [nM] | Structure (SMILES) | Activity (Mus musculus [3]) | Activity (Mus musculus [4]) | Activity (Mus musculus [5]) | Activity (Mus musculus [9]) | Activity (Mus musculus [10]) | Activity (Mus musculus [13]) | Activity (Mus musculus [14]) | Activity (Mus musculus [15]) | Activity (Mus musculus [16]) | Activity (Mus musculus [17]) | further results |
| --- | --- | --- | --- | --- | --- | --- | --- | --- | --- | --- | --- | --- | --- |
| 22 |  | OCCOCCN1CCN(C2=Nc3ccccc3Cc3ccccc32)CC1 | 21 | 17 | 2 | 1 | 1 |  |  |  |  |  | No of monkeys [1]: 0; Activity (Mus musculus [6]): 24; Activity (Mus musculus [7]): 17; Activity (Mus musculus [8]): 10; Activity (Mus musculus [11]): 3 |
| 27 |  | CN1CCN(C2=Nc3ccccc3Oc3ccccc32)CC1 |  |  |  |  |  | 2 | 19 | 0 | 3 | 13 | Activity (Mus musculus [23]): 3; Activity (Mus musculus [24]): 3; Activity (Mus musculus [25]): 13; Activity (Mus musculus [26]): 24; Activity (Mus musculus [27]): 25; Activity (Mus musculus [28]): 18; Activity (Mus musculus [29]): 19; Activity (Mus musculus [30]): 19; Activity (Mus musculus [31]): 19; Activity (Mus musculus [32]): 10 |
|  | 963 | CN1CCN(C2=Nc3ccc(F)cc3Sc3ccccc32)CC1 | 13 | 5 | 1 |  |  |  |  |  |  |  | Activity (Mus musculus [33]): 18; Activity (Mus musculus [34]): 1; Activity (Mus musculus [35]): 2; Activity (Mus musculus [36]): 3; Activity (Mus musculus [37]): 9 |

Second part, the molecule before the results:

| Structure (SMILES) | % displacement of spiropiperidone [2] [%] | IC50 (D(2) dopamine receptor) [nM] | Activity (Mus musculus [3]) | Activity (Mus musculus [4]) | Activity (Mus musculus [5]) | Activity (Mus musculus [9]) | Activity (Mus musculus [10]) | Activity (Mus musculus [13]) | Activity (Mus musculus [14]) | Activity (Mus musculus [15]) | Activity (Mus musculus [16]) | Activity (Mus musculus [17]) | further results |
| --- | --- | --- | --- | --- | --- | --- | --- | --- | --- | --- | --- | --- | --- |
| COC(CO)CN1CCN(C2=Nc3ccccc3Sc3ccccc32)CC1 (configuration not stated) |  | 755 |  |  |  |  |  | 8 | 21 | 2 | 1 | 19 | No of monkeys [12]: 2; Activity (Mus musculus [18]): 6; Activity (Mus musculus [19]): 0; Activity (Mus musculus [20]): 22; Activity (Mus musculus [21]): 32; Activity (Mus musculus [22]): 2 |
| OCCOCCN1CCN(C2=Nc3cc(F)ccc3Sc3ccccc32)CC1 | 34 |  | 16 | 14 | 6 |  |  |  |  |  |  |  | No of monkeys [38]: 0; No of monkeys [39]: 0; No of monkeys [40]: 0 |
| OCCN1CCN(C2=Nc3ccccc3Sc3ccccc32)CC1 |  |  |  |  |  | 18 | 28 | 24 |  | 6 | 1 |  | No of monkeys [41]: 2; Activity (Mus musculus [42]): 3 |
